Data published in ChEMBL document CHEMBL5058577, “EUbOPEN Chemogenomics Library 2 (Multiplex)” (2022).

Test system: Fibroblast
Test: Multiplex assay against human fibroblast
Assay type: toxicity, cell-based
Procedure, shortened: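 Live cells were stained at seeding with Hoechst33342, BioTracker Green Microtubule Cytoskeleton Dye, MitoTracker Red and Annexin V Alexa Fluor 680. Following compound addition, they were imaged on a CQ1 microscope at 37°C and 5% CO2 and gated by CellPathfinder machine learning into Hoechst high-intensity objects or normal cells, with normal cells split into healthy, pyknosed or fragmented nuclei and pyknosed cells into mitotic or apoptotic. Tubulin, mitochondrial-mass and membrane-permeability phenotypes are per cents of healthy-nucleus cells.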

[1] = 12 h, 1 µM, compound concentration 1 uM, replicate 1
[2] = 12 h, 1 µM, compound concentration 1 uM, replicate 2
[3] = 12 h, 10 µM, compound concentration 10 uM, replicate 1
[4] = 12 h, 10 µM, compound concentration 10 uM, replicate 2
[5] = 24 h, 1 µM, compound concentration 1 uM, replicate 1
[6] = 24 h, 1 µM, compound concentration 1 uM, replicate 2
[7] = 24 h, 10 µM, compound concentration 10 uM, replicate 1
[8] = 24 h, 10 µM, compound concentration 10 uM, replicate 2
[9] = 48 h, 1 µM, compound concentration 1 uM, replicate 1
[10] = 48 h, 1 µM, compound concentration 1 uM, replicate 2
[11] = 48 h, 10 µM, compound concentration 10 uM, replicate 1
[12] = 48 h, 10 µM, compound concentration 10 uM, replicate 2

NCCc1cn(S(=O)(=O)c2c(Cl)nc3sccn23)c2ccccc12.O=C(O)C(=O)O
Population Apoptotic (%) [1]: 45% | Population Fragmented Nuclei (%) [1]: 20% | Population Healthy Nuclei (%) [1]: 65% | Population Hoechst High Intensity Objects (%) [1]: 4% | Population Membrane Permeable-Phenotype (%) [1]: 0% | Population Mitochondria Different-Phenotype (%) [1]: 5% | Population Mitotic Cells (%) [1]: 55% | Population Normal (%) [1]: 95% | Population Pyknosed Nuclei (%) [1]: 14% | Population Tubulin-Different-Phenotype (%) [1]: 40% | Total Cell Count [1]: 146 | Population Fragmented Nuclei (%) [2]: 34% | Population Healthy Nuclei (%) [2]: 37% | Population Hoechst High Intensity Objects (%) [2]: 3% | Population Membrane Permeable-Phenotype (%) [2]: 13% | Population Mitochondria Different-Phenotype (%) [2]: 8% | Population Mitotic Cells (%) [2]: 54% | Population Normal (%) [2]: 96% | Population Pyknosed Nuclei (%) [2]: 28% | Population Tubulin-Different-Phenotype (%) [2]: 62% | Total Cell Count [2]: 170 | Population Apoptotic (%) [3]: 78% | Population Fragmented Nuclei (%) [3]: 20% | Population Healthy Nuclei (%) [3]: 56% | Population Hoechst High Intensity Objects (%) [3]: 6% | Population Membrane Permeable-Phenotype (%) [3]: 0% | Population Mitochondria Different-Phenotype (%) [3]: 40% | Population Mitotic Cells (%) [3]: 21% | Population Normal (%) [3]: 93% | Population Pyknosed Nuclei (%) [3]: 22% | Population Tubulin-Different-Phenotype (%) [3]: 90% | Total Cell Count [3]: 177 | Population Apoptotic (%) [4]: 57% | Population Fragmented Nuclei (%) [4]: 24% | Population Healthy Nuclei (%) [4]: 44% | Population Membrane Permeable-Phenotype (%) [4]: 5% | Population Mitochondria Different-Phenotype (%) [4]: 34% | Population Mitotic Cells (%) [4]: 42% | Population Pyknosed Nuclei (%) [4]: 30% | Population Tubulin-Different-Phenotype (%) [4]: 89% | Total Cell Count [4]: 219 | Population Apoptotic (%) [5]: 50% | Population Fragmented Nuclei (%) [5]: 21% | Population Healthy Nuclei (%) [5]: 64% | Population Hoechst High Intensity Objects (%) [5]: 3% | Population Membrane Permeable-Phenotype (%) [5]: 0% | Population Mitochondria Different-Phenotype (%) [5]: 13% | Population Mitotic Cells (%) [5]: 50% | Population Normal (%) [5]: 96% | Population Pyknosed Nuclei (%) [5]: 13% | Population Tubulin-Different-Phenotype (%) [5]: 42% | Total Cell Count [5]: 156 | Population Apoptotic (%) [6]: 46% | Population Fragmented Nuclei (%) [6]: 35% | Population Healthy Nuclei (%) [6]: 44% | Population Hoechst High Intensity Objects (%) [6]: 4% | Population Membrane Permeable-Phenotype (%) [6]: 18% | Population Mitochondria Different-Phenotype (%) [6]: 11% | Population Mitotic Cells (%) [6]: 53% | Population Normal (%) [6]: 95% | Population Pyknosed Nuclei (%) [6]: 20% | Population Tubulin-Different-Phenotype (%) [6]: 70% | Total Cell Count [6]: 166 | Population Apoptotic (%) [7]: 77% | Population Fragmented Nuclei (%) [7]: 22% | Population Healthy Nuclei (%) [7]: 62% | Population Hoechst High Intensity Objects (%) [7]: 3% | Population Membrane Permeable-Phenotype (%) [7]: 0% | Population Mitochondria Different-Phenotype (%) [7]: 58% | Population Mitotic Cells (%) [7]: 22% | Population Normal (%) [7]: 96% | Population Pyknosed Nuclei (%) [7]: 14% | Population Tubulin-Different-Phenotype (%) [7]: 89% | Total Cell Count [7]: 193 | Population Apoptotic (%) [8]: 72% | Population Fragmented Nuclei (%) [8]: 30% | Population Healthy Nuclei (%) [8]: 51% | Population Hoechst High Intensity Objects (%) [8]: 7% | Population Membrane Permeable-Phenotype (%) [8]: 5% | Population Mitochondria Different-Phenotype (%) [8]: 32% | Population Mitotic Cells (%) [8]: 27% | Population Normal (%) [8]: 92% | Population Pyknosed Nuclei (%) [8]: 18% | Population Tubulin-Different-Phenotype (%) [8]: 81% | Total Cell Count [8]: 237 | Population Apoptotic (%) [9]: 50% | Population Fragmented Nuclei (%) [9]: 27% | Population Healthy Nuclei (%) [9]: 63% | Population Hoechst High Intensity Objects (%) [9]: 4% | Population Membrane Permeable-Phenotype (%) [9]: 2% | Population Mitochondria Different-Phenotype (%) [9]: 3% | Population Mitotic Cells (%) [9]: 50% | Population Normal (%) [9]: 95% | Population Pyknosed Nuclei (%) [9]: 9% | Population Tubulin-Different-Phenotype (%) [9]: 46% | Total Cell Count [9]: 177 | Population Apoptotic (%) [10]: 54% | Population Fragmented Nuclei (%) [10]: 38% | Population Healthy Nuclei (%) [10]: 47% | Population Hoechst High Intensity Objects (%) [10]: 6% | Population Membrane Permeable-Phenotype (%) [10]: 9% | Population Mitochondria Different-Phenotype (%) [10]: 17% | Population Mitotic Cells (%) [10]: 45% | Population Normal (%) [10]: 93% | Population Pyknosed Nuclei (%) [10]: 14% | Population Tubulin-Different-Phenotype (%) [10]: 58% | Total Cell Count [10]: 166 | Population Apoptotic (%) [11]: 85% | Population Fragmented Nuclei (%) [11]: 22% | Population Healthy Nuclei (%) [11]: 65% | Population Hoechst High Intensity Objects (%) [11]: 7% | Population Membrane Permeable-Phenotype (%) [11]: 0% | Population Mitochondria Different-Phenotype (%) [11]: 43% | Population Mitotic Cells (%) [11]: 14% | Population Normal (%) [11]: 92% | Population Pyknosed Nuclei (%) [11]: 12% | Population Tubulin-Different-Phenotype (%) [11]: 92% | Total Cell Count [11]: 189 | Population Apoptotic (%) [12]: 75% | Population Fragmented Nuclei (%) [12]: 31% | Population Healthy Nuclei (%) [12]: 59% | Population Hoechst High Intensity Objects (%) [12]: 3% | Population Membrane Permeable-Phenotype (%) [12]: 3% | Population Mitochondria Different-Phenotype (%) [12]: 24% | Population Mitotic Cells (%) [12]: 25% | Population Normal (%) [12]: 96% | Population Pyknosed Nuclei (%) [12]: 8% | Population Tubulin-Different-Phenotype (%) [12]: 74% | Total Cell Count [12]: 241
